Test results reported in ChEMBL document CHEMBL5724801, “EUbOPEN Chemogenomics Library - Multiplex” (2024).
Values joined by “and” are separate entries in the source; they are usually repeats but may differ in a detail not shown here. Identical values can stand only once.

Columns and labels:
Assay type in all cases: toxicity, cell-based
Fibroblast = assay: Multiplex assay against human fibroblast
Summary of the method: (§1)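 At seeding, live cells were stained with Hoechst33342, BioTracker Green Microtubule Cytoskeleton Dye, MitoTracker Red and Annexin V Alexa Fluor 680. After compound addition they were imaged on a CQ1 microscope at 37°C and 5% CO2, and CellPathfinder machine-learning gating sorted them into Hoechst high-intensity objects or normal cells, with normal cells further split into healthy, pyknosed or fragmented nuclei and pyknosed cells into mitotic or apoptotic. Tubulin, mitochondrial-mass and membrane-permeability phenotypes are given as per cents of cells with healthy nuclei.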

HEK-293T = assay: Multiplex assay against HEK293T; conditions: human; summary of the method: as §1
U2OS = assay: Multiplex assay against U2OS; conditions: human; summary of the method: as §1
[1] = 12 h, 1 µM, compound concentration 1 uM
[2] = 12 h, 10 µM, compound concentration 10 uM
[3] = 24 h, 1 µM, compound concentration 1 uM
[4] = 24 h, 10 µM, compound concentration 10 uM
[5] = 48 h, 1 µM, compound concentration 1 uM
[6] = 48 h, 10 µM, compound concentration 10 uM

CC(F)(F)CN1CCOc2c(nn(-c3ccccc3Cl)c2-c2ccc(Cl)cc2)C1=O
Population Apoptotic (%) (Fibroblast; [1]): 42% and 31% | Population Healthy Nuclei (%) (Fibroblast; [1]): 66% and 48% | Population Hoechst High Intensity Objects (%) (Fibroblast; [1]): 0% | Population Membrane Permeable-Phenotype (%) (Fibroblast; [1]): 1% | Population Mitochondria Different-Phenotype (%) (Fibroblast; [1]): 4% and 10% | Population Mitotic Cells (%) (Fibroblast; [1]): 57% and 68% | Population Normal (%) (Fibroblast; [1]): 99% and 93% | Population Pyknosed Nuclei (%) (Fibroblast; [1]): 15% and 25% | Population Tubulin-Different-Phenotype (%) (Fibroblast; [1]): 61% | Total Cell Count (Fibroblast; [1]): 125 and 122 | Population Apoptotic (%) (Fibroblast; [2]): 47% and 30% | Population Healthy Nuclei (%) (Fibroblast; [2]): 66% and 53% | Population Hoechst High Intensity Objects (%) (Fibroblast; [2]): 1% and 5% | Population Membrane Permeable-Phenotype (%) (Fibroblast; [2]): 0% and 2% | Population Mitochondria Different-Phenotype (%) (Fibroblast; [2]): 19% and 8% | Population Mitotic Cells (%) (Fibroblast; [2]): 52% and 70% | Population Normal (%) (Fibroblast; [2]): 98% and 94% | Population Pyknosed Nuclei (%) (Fibroblast; [2]): 17% and 15% | Population Tubulin-Different-Phenotype (%) (Fibroblast; [2]): 49% and 57% | Total Cell Count (Fibroblast; [2]): 109 and 134 | Population Apoptotic (%) (Fibroblast; [3]): 61% and 64% | Population Healthy Nuclei (%) (Fibroblast; [3]): 65% and 52% | Population Hoechst High Intensity Objects (%) (Fibroblast; [3]): 1% and 4% | Population Membrane Permeable-Phenotype (%) (Fibroblast; [3]): 1% | Population Mitochondria Different-Phenotype (%) (Fibroblast; [3]): 2% and 10% | Population Mitotic Cells (%) (Fibroblast; [3]): 38% and 36% | Population Normal (%) (Fibroblast; [3]): 98% and 95% | Population Pyknosed Nuclei (%) (Fibroblast; [3]): 15% and 20% | Population Tubulin-Different-Phenotype (%) (Fibroblast; [3]): 75% | Total Cell Count (Fibroblast; [3]): 119 and 129 | Population Apoptotic (%) (Fibroblast; [4]): 33% and 35% | Population Healthy Nuclei (%) (Fibroblast; [4]): 65% and 54% | Population Hoechst High Intensity Objects (%) (Fibroblast; [4]): 0% and 1% | Population Membrane Permeable-Phenotype (%) (Fibroblast; [4]): 0% and 6% | Population Mitochondria Different-Phenotype (%) (Fibroblast; [4]): 26% and 10% | Population Mitotic Cells (%) (Fibroblast; [4]): 66% and 64% | Population Normal (%) (Fibroblast; [4]): 99% and 98% | Population Pyknosed Nuclei (%) (Fibroblast; [4]): 10% and 14% | Population Tubulin-Different-Phenotype (%) (Fibroblast; [4]): 58% and 60% | Total Cell Count (Fibroblast; [4]): 111 and 121 | Population Apoptotic (%) (Fibroblast; [5]): 56% and 40% | Population Healthy Nuclei (%) (Fibroblast; [5]): 63% and 53% | Population Hoechst High Intensity Objects (%) (Fibroblast; [5]): 1% and 4% | Population Membrane Permeable-Phenotype (%) (Fibroblast; [5]): 4% and 1% | Population Mitotic Cells (%) (Fibroblast; [5]): 43% and 60% | Population Normal (%) (Fibroblast; [5]): 98% and 95% | Population Pyknosed Nuclei (%) (Fibroblast; [5]): 11% and 7% | Population Tubulin-Different-Phenotype (%) (Fibroblast; [5]): 35% and 72% | Total Cell Count (Fibroblast; [5]): 136 and 135 | Population Apoptotic (%) (Fibroblast; [6]): 78% and 54% | Population Healthy Nuclei (%) (Fibroblast; [6]): 56% and 54% | Population Hoechst High Intensity Objects (%) (Fibroblast; [6]): 1% | Population Membrane Permeable-Phenotype (%) (Fibroblast; [6]): 0% and 3% | Population Mitotic Cells (%) (Fibroblast; [6]): 21% and 45% | Population Normal (%) (Fibroblast; [6]): 98% | Population Pyknosed Nuclei (%) (Fibroblast; [6]): 11% and 7% | Population Tubulin-Different-Phenotype (%) (Fibroblast; [6]): 57% | Total Cell Count (Fibroblast; [6]): 120 and 141 | Population Apoptotic (%) (HEK-293T; [1]): 29% and 64% | Population Healthy Nuclei (%) (HEK-293T; [1]): 77% and 78% | Population Membrane Permeable-Phenotype (%) (HEK-293T; [1]): 0% | Population Mitochondria Different-Phenotype (%) (HEK-293T; [1]): 43% and 53% | Population Mitotic Cells (%) (HEK-293T; [1]): 70% and 35% | Population Normal (%) (HEK-293T; [1]): 93% and 91% | Population Pyknosed Nuclei (%) (HEK-293T; [1]): 12% and 16% | Total Cell Count (HEK-293T; [1]): 397 and 369 | Population Apoptotic (%) (HEK-293T; [2]): 57% and 43% | Population Healthy Nuclei (%) (HEK-293T; [2]): 73% and 75% | Population Membrane Permeable-Phenotype (%) (HEK-293T; [2]): 0% | Population Mitochondria Different-Phenotype (%) (HEK-293T; [2]): 78% and 84% | Population Mitotic Cells (%) (HEK-293T; [2]): 42% and 56% | Population Normal (%) (HEK-293T; [2]): 89% and 94% | Population Pyknosed Nuclei (%) (HEK-293T; [2]): 22% and 18% | Total Cell Count (HEK-293T; [2]): 384 and 397 | Population Apoptotic (%) (HEK-293T; [3]): 25% and 43% | Population Healthy Nuclei (%) (HEK-293T; [3]): 79% and 84% | Population Membrane Permeable-Phenotype (%) (HEK-293T; [3]): 0% | Population Mitochondria Different-Phenotype (%) (HEK-293T; [3]): 22% and 31% | Population Mitotic Cells (%) (HEK-293T; [3]): 74% and 56% | Population Normal (%) (HEK-293T; [3]): 97% and 93% | Population Pyknosed Nuclei (%) (HEK-293T; [3]): 11% and 8% | Total Cell Count (HEK-293T; [3]): 568 and 478 | Population Apoptotic (%) (HEK-293T; [4]): 57% and 41% | Population Healthy Nuclei (%) (HEK-293T; [4]): 76% and 80% | Population Membrane Permeable-Phenotype (%) (HEK-293T; [4]): 0% | Population Mitochondria Different-Phenotype (%) (HEK-293T; [4]): 71% and 79% | Population Mitotic Cells (%) (HEK-293T; [4]): 42% and 58% | Population Normal (%) (HEK-293T; [4]): 92% and 94% | Population Pyknosed Nuclei (%) (HEK-293T; [4]): 15% | Population Tubulin-Different-Phenotype (%) (HEK-293T; [4]): 50% | Total Cell Count (HEK-293T; [4]): 450 and 477 | Population Apoptotic (%) (HEK-293T; [5]): 22% and 25% | Population Healthy Nuclei (%) (HEK-293T; [5]): 77% and 79% | Population Membrane Permeable-Phenotype (%) (HEK-293T; [5]): 1% | Population Mitochondria Different-Phenotype (%) (HEK-293T; [5]): 14% and 23% | Population Mitotic Cells (%) (HEK-293T; [5]): 77% and 74% | Population Normal (%) (HEK-293T; [5]): 99% and 97% | Population Pyknosed Nuclei (%) (HEK-293T; [5]): 7% | Population Tubulin-Different-Phenotype (%) (HEK-293T; [5]): 8% | Total Cell Count (HEK-293T; [5]): 1015 and 734 | Population Apoptotic (%) (HEK-293T; [6]): 55% and 35% | Population Healthy Nuclei (%) (HEK-293T; [6]): 74% and 78% | Population Membrane Permeable-Phenotype (%) (HEK-293T; [6]): 0% | Population Mitochondria Different-Phenotype (%) (HEK-293T; [6]): 62% and 68% | Population Mitotic Cells (%) (HEK-293T; [6]): 44% and 65% | Population Normal (%) (HEK-293T; [6]): 93% | Population Pyknosed Nuclei (%) (HEK-293T; [6]): 11% | Total Cell Count (HEK-293T; [6]): 540 and 558 | Population Apoptotic (%) (U2OS; [1]): 81% and 100% | Population Healthy Nuclei (%) (U2OS; [1]): 53% and 71% | Population Hoechst High Intensity Objects (%) (U2OS; [1]): 2% and 0% | Population Membrane Permeable-Phenotype (%) (U2OS; [1]): 3% | Population Mitotic Cells (%) (U2OS; [1]): 18% and 0% | Population Normal (%) (U2OS; [1]): 97% and 99% | Population Tubulin-Different-Phenotype (%) (U2OS; [1]): 8% and 4% | Total Cell Count (U2OS; [1]): 219 and 121 | Population Apoptotic (%) (U2OS; [2]): 83% and 60% | Population Healthy Nuclei (%) (U2OS; [2]): 62% and 71% | Population Hoechst High Intensity Objects (%) (U2OS; [2]): 1% | Population Membrane Permeable-Phenotype (%) (U2OS; [2]): 10% | Population Mitotic Cells (%) (U2OS; [2]): 16% and 40% | Population Normal (%) (U2OS; [2]): 98% | Population Tubulin-Different-Phenotype (%) (U2OS; [2]): 14% and 5% | Total Cell Count (U2OS; [2]): 216 and 130 | Population Apoptotic (%) (U2OS; [3]): 95% and 90% | Population Healthy Nuclei (%) (U2OS; [3]): 55% and 71% | Population Hoechst High Intensity Objects (%) (U2OS; [3]): 4% and 1% | Population Membrane Permeable-Phenotype (%) (U2OS; [3]): 9% | Population Mitotic Cells (%) (U2OS; [3]): 4% and 10% | Population Normal (%) (U2OS; [3]): 95% and 98% | Population Tubulin-Different-Phenotype (%) (U2OS; [3]): 6% and 13% | Total Cell Count (U2OS; [3]): 246 and 155 | Population Apoptotic (%) (U2OS; [4]): 70% and 80% | Population Healthy Nuclei (%) (U2OS; [4]): 63% and 77% | Population Hoechst High Intensity Objects (%) (U2OS; [4]): 1% | Population Mitotic Cells (%) (U2OS; [4]): 29% and 20% | Population Normal (%) (U2OS; [4]): 98% | Population Tubulin-Different-Phenotype (%) (U2OS; [4]): 7% and 5% | Total Cell Count (U2OS; [4]): 248 and 154 | Population Apoptotic (%) (U2OS; [5]): 94% and 89% | Population Healthy Nuclei (%) (U2OS; [5]): 66% and 69% | Population Hoechst High Intensity Objects (%) (U2OS; [5]): 4% and 1% | Population Membrane Permeable-Phenotype (%) (U2OS; [5]): 6% and 7% | Population Mitotic Cells (%) (U2OS; [5]): 5% and 10% | Population Normal (%) (U2OS; [5]): 95% and 98% | Population Tubulin-Different-Phenotype (%) (U2OS; [5]): 3% and 6% | Total Cell Count (U2OS; [5]): 333 and 203 | Population Apoptotic (%) (U2OS; [6]): 96% and 88% | Population Healthy Nuclei (%) (U2OS; [6]): 68% and 72% | Population Hoechst High Intensity Objects (%) (U2OS; [6]): 1% and 4% | Population Membrane Permeable-Phenotype (%) (U2OS; [6]): 8% | Population Mitotic Cells (%) (U2OS; [6]): 3% and 11% | Population Normal (%) (U2OS; [6]): 98% and 95% | Population Tubulin-Different-Phenotype (%) (U2OS; [6]): 6% and 4% | Total Cell Count (U2OS; [6]): 322 and 204
